The subject of test [1] is HT-22. In words: Neuroprotective activity against glutamate-mediated oxidative stress-induced cell death in mouse HT22 cells assessed as survival at 10 uM after 24 hrs by MTT assay. It is filed as functional. Summed up: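 HT22 mouse hippocampal cells seeded at 4000/well in DMEM-Hepes-GlutaMAX with 10% FBS; after 24 h, challenged with 5 mM glutamate plus test compound in fresh medium for 24 h. MTT formazan read as dOD 550–670 nm. % neuroprotection = (CD_vehicle − CD_compound)/CD_vehicle; efficacy classed full/partial/weak as 67–100, 34–66, ≤33%. Mean of ≥3 independent experiments.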
(In general: Formazan colour is commonly taken as a measure of viable cells.)

Test [2] has as its system HT-22. In words: Neuroprotective activity against glutamate-mediated oxidative stress-induced cell death in mouse HT22 cells assessed as survival after 24 hrs by MTT assay. In kind it is functional, cell-based. Put shortly:
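HT22 cells seeded at 4000/well in DMEM-Hepes-GlutaMAX with 10% FBS. After 24 h, 5 mM glutamate was added with or without test compound in fresh medium for 24 h. Viability was read by MTT formazan (OD 550 minus 670 nm), with DMSO vehicle controls. EC50 was the concentration keeping glutamate-exposed viability at 50% of unexposed cells. Mean ± SEM, ≥3 independent experiments.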

The subject of test [3] is HT-22. Kind of test: Ratio of beta-thujaplicin EC50 to drug EC50 for mouse HT22 cells.

A value given as a limit tells only on which side of the number the result lay.

For the molecule `CCOC(=O)N1CCN(Cc2ccc(C(C)C)cc(O)c2=O)CC1`, the Efficacy in the test with HT-22 [1] was 88%. Besides, in the test with HT-22 [2] (Mus musculus, HT-22, 24 h), the EC50 is 1.4 µM. Also, the “Ratio EC50” value in the test on HT-22 [3] is recorded as 3.4.

As for VITAMIN E, the EC50 in the test with HT-22 [2] (ht-22) is 0.2 µM.

Take `CC(C)c1ccc(CN2CCN(Cc3ccc(C(C)C)cc(O)c3=O)CC2)c(=O)c(O)c1`: the EC50 in the test on HT-22 [2] (Mus musculus, HT-22, 24 h) was determined as 0.92 µM.

For `COc1cc(C(C)C)ccc(Cn2cc(Cc3ccccc3)nn2)c1=O`, in the test on HT-22 [1], the Efficacy is on record as 30%. In the test with HT-22 [2] (Mus musculus, HT-22, 24 h), the EC50 was above 10 µM. Besides, in the test on HT-22 [3], the “Ratio EC50” value is on record as below 0.5.

As for `O=c1cccccc1O` [TROPOLONE], in the test on HT-22 [2] (Mus musculus, HT-22, 24 h), the EC50 is above 10 µM. For the same molecule, in the test on HT-22 [3], the “Ratio EC50” value was below 0.5.

In the case of `COc1cc(C(C)C)ccc(COc2ccccn2)c1=O`, the EC50 with HT-22 [2] (Mus musculus, HT-22, 24 h) is above 10 µM. In the test on HT-22 [3], the “Ratio EC50” value is below 0.5.

For the molecule `Cc1c(C)c2c(c(C)c1O)CCC(C)(C(=O)NCCN1CCN(Cc3ccc(C(C)C)cc(O)c3=O)CC1)O2` (configuration not stated), the Efficacy in the test on HT-22 [1] was found to be 89%. The EC50 with HT-22 [2] (Mus musculus, HT-22, 24 h) came to 0.09 µM. In addition, the “Ratio EC50” value in the test with HT-22 [3] is given as 53.

With `O=c1c(O)ccccc1CN1CCOCC1`, the EC50 in the test with HT-22 [2] (Mus musculus, HT-22, 24 h) is above 10 µM. Also, the “Ratio EC50” value with HT-22 [3] was below 0.5.

As for `CC(C)c1ccc(CN2CCOCC2)c(=O)c(O)c1`, the Efficacy in the test with HT-22 [1] is 87%. The EC50 with HT-22 [2] (Mus musculus, HT-22, 24 h) is 2.56 µM. For the same molecule, in the test on HT-22 [3], the “Ratio EC50” value turned out to be 1.9.

Turning to `CC(C)c1ccc(CN2CCN(c3ccc([N+](=O)[O-])cc3)CC2)c(=O)c(O)c1`, the Efficacy in the test on HT-22 [1] amounted to 91%. The EC50 in the test with HT-22 [2] (Mus musculus, HT-22, 24 h) stood at 1.7 µM. In the test with HT-22 [3], the “Ratio EC50” value is reported as 2.8.

As for `CC(C)c1ccc(CN2CCN(Cc3ccc([N+](=O)[O-])cc3)CC2)c(=O)c(O)c1`, the Efficacy with HT-22 [1] worked out at 100%. Moreover, the EC50 with HT-22 [2] (Mus musculus, HT-22, 24 h) came to 0.96 µM. For the same molecule, the “Ratio EC50” value with HT-22 [3] is given as 5.

With `CC(C)c1cccc(=O)c(O)c1` [HINOKITIOL], the Efficacy in the test with HT-22 [1] was 62%. The EC50 in the test with HT-22 [2] (Mus musculus, HT-22, 24 h) was determined as 4.8 µM. Further, the “Ratio EC50” value with HT-22 [3] is listed as 1.

Consider `Cc1c(C)c2c(c(C)c1O)CCC(C)(C(=O)N1CCN(Cc3ccc(C(C)C)cc(O)c3=O)CC1)O2` (configuration not stated), for which the Efficacy in the test on HT-22 [1] was 62%. Besides, the EC50 in the test on HT-22 [2] (Mus musculus, HT-22, 24 h) is 0.08 µM. The “Ratio EC50” value in the test with HT-22 [3] stood at 60.

Usually EC50 stands for the concentration at which the effect is half-maximal.

For the origin of these results see ChEMBL document CHEMBL1154870, “Synthesis of tropolone derivatives and evaluation of their in vitro neuroprotective activity” (Eur J Med Chem, 2010).
